Among the data in ChEMBL document CHEMBL1126237, “Synthesis and receptor binding properties of fluoro- and iodo-substituted high affinity sigma receptor ligands: identification of potential PET and SPECT sigma receptor imaging agents” (J Med Chem, 1992) are Ki values, retold here.

SMILES strings stand for the structures.

Assay [1] concerns the target T1, Kappa-type opioid receptor (Cavia porcellus, UniProt P41144). The assay is described as follows: Binding affinity against Opioid receptor kappa 1 from guinea pig brain, using [3H](-)-bremazocine as radioligand; NI=no inhibition. A digest of the protocol:
(§1)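 Guinea pig brain crude P2 membranes (500 μg protein) with 2 nM [3H](-)-bremazocine, plus 100 nM DAMGO and 100 nM DSTLE to block μ/δ sites. Incubated in 0.5 mL 10 mM Tris-HCl pH 7.4, 90 min, 25 °C. Nonspecific binding with 10 μM levallorphan. Filtration. Screened at 100–10 000 nM. No inhibition = <30% at 10 000 nM.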

For assay [2], the target named is T2, D(2) dopamine receptor (Rattus norvegicus, UniProt P61169). The assay is described as follows: Binding affinity against dopamine receptor D2 from rat brain, using [3H](-)-sulpiride as radioligand. Summed up:
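Rat brain crude P2 membranes (500 μg protein) incubated with 5 nM [3H](-)-sulpiride in 50 mM Tris-HCl pH 7.7 + 120 mM NaCl, 60 min, 25 °C; nonspecific with 1 μM haloperidol; filtration.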

The target in assay [3] is Muscarinic acetylcholine receptor. Briefly: Binding affinity against muscarinic cholinergic receptor from rat brain, using [3H]-QNB as radioligand. A digest of the protocol: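 Rat brain P2 membranes (~500 μg protein) with 0.3 nM [3H]QNB in 0.5 mL Krebs-Henseleit/HEPES pH 7.4, 60–90 min, 37 °C. Nonspecific binding with 10 μM QNB. Stopped with ice-cold PBS, then filtration. […] IC50 converted to Ki by Cheng-Prusoff.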

Assay [4] addresses T1, Kappa-type opioid receptor. The assay is described as follows: Binding affinity against opioid receptor kappa from guinea pig brain, using [3H](-)-bremazocine as radioligand; NI=no inhibition. A digest of the protocol:
as §1

The target of assay [5] is T2, D(2) dopamine receptor. Briefly: Binding affinity against Dopamine receptor D2 from rat brain, using [3H](-)-sulpiride as radioligand. A digest of the protocol: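 Rat brain (minus cerebella) crude P2 membranes, 500 μg protein, incubated with 5 nM [3H](-)-sulpiride in 0.5 mL 50 mM Tris-HCl pH 7.7 + 120 mM NaCl, 60 min, 25 °C. Nonspecific binding with 1 μM haloperidol. Filtration, scintillation counting. […] IC50 by curve fitting, Cheng-Prusoff Ki.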

The target of assay [6] is T1, Kappa-type opioid receptor. Briefly: Binding affinity against Opioid receptor kappa 1 from guinea pig brain, using [3H](-)-bremazocine as radioligand. Summed up:
as §1

Assay [7] has as its target T1, Kappa-type opioid receptor. The assay is described as follows: Binding affinity against opioid receptor kappa from guinea pig brain, using [3H](-)-bremazocine as radioligand. Summed up: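 Guinea pig brain P2 membranes (500 μg protein) with 2 nM [3H](-)-bremazocine plus 100 nM DAMGO and 100 nM DSTLE blocking μ/δ, 10 mM Tris-HCl pH 7.4, 90 min, 25 °C; nonspecific with 10 μM levallorphan; filtration.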

T2 sequence (P61169 whole entry): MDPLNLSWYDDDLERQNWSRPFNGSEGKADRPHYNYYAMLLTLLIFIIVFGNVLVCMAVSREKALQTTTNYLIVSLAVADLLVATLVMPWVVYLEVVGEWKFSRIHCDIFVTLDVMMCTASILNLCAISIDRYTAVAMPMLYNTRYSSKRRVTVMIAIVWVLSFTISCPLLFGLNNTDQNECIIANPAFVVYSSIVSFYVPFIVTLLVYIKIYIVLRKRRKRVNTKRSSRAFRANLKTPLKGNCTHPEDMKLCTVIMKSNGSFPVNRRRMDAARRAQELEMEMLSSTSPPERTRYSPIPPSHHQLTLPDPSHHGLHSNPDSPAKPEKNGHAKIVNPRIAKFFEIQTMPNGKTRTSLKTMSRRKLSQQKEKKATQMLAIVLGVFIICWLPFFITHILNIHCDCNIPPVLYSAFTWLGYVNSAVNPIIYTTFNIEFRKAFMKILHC
T1 sequence (P41144 whole entry): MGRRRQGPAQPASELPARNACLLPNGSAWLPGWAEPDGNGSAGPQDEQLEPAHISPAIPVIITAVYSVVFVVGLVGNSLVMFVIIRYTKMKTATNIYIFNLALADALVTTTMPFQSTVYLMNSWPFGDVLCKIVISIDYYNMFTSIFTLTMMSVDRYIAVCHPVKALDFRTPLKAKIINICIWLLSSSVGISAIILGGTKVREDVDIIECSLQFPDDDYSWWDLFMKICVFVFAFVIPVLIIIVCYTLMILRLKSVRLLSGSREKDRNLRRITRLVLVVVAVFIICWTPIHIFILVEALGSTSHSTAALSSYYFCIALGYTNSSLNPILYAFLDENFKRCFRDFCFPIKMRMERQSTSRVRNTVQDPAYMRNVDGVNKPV

With `CN(CCc1ccc(Cl)c(Cl)c1)CCN1CCCC1`, the inhibition constant Ki (in general, a measure of affinity in units of concentration, obtained from inhibition or displacement) in assay [1] is recorded as “Not Active”.

Take `FCCCN1CCN(CCc2ccc(Cl)c(Cl)c2)CC1`: the inhibitory constant (Ki) in assay [2] is 12 µM; in assay [3], 682.5 µM; in assay [4], “Not Active”.

Turning to `CCCN1CCN(CCc2ccc(Cl)c(Cl)c2)CC1`, the inhibitory constant (Ki) entry in assay [1] is “Not Active”; in assay [5] it was 2.9 µM.

Turning to `FCCCN(CCc1ccc(Cl)c(Cl)c1)CCN1CCCC1`, the Ki in assay [3] is 32.03 µM; in assay [6], 10.5 µM; in assay [5] it was 3.11 µM.

In the case of `CN(CCc1cc(Cl)c(Cl)cc1I)CCN1CCCC1`, the results for the Ki in assay [3], in assay [6] and in assay [5] were 7 µM, 18.5 µM and 1.31 µM, respectively.

`CCCCCN1CC[C@@]2(C)c3cc(O)ccc3CC1[C@H]2C` (single isomer, unassigned; (+)): the Ki in assay [2] amounted to 2.53 µM; in assay [3] it was 56.85 µM; in assay [7], 1.99 µM.
